Reference: ChEMBL document CHEMBL1629643, “Naturally occurring Class A ss-lactamases from the Burkholderia cepacia complex” (Antimicrob Agents Chemother, 2009)
Values after ≈ are worked out from the molar mass of the structure shown.

Assays:
Burkholderia cenocepacia [1] = assay: Antimicrobial activity against Burkholderia cenocepacia 07-34 expressing beta-lactamase PenB1; format: functional
Summary of the method: (§1)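 MICs measured by broth microdilution and by Etest on clinical B. cenocepacia isolates grown for 18 h in Trypticase soy broth (30°C and 37°C). Susceptibility was read against CLSI guidelines.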

Burkholderia cenocepacia [2] = assay: Antimicrobial activity against Burkholderia cenocepacia 09-54 expressing beta-lactamase PenB2; format: functional; summary of the method: as §1
Burkholderia cenocepacia [3] = assay: Antimicrobial activity against Burkholderia cenocepacia 212 expressing beta-lactamase PenB3; format: functional; summary of the method: as §1
Burkholderia cenocepacia [4] = assay: Antimicrobial activity against Burkholderia cenocepacia 5007902 expressing beta-lactamase PenB4; format: functional; summary of the method: as §1
Escherichia coli [5] = assay: Antimicrobial activity against Escherichia coli TOP10 harboring beta-lactamase PenB1; format: functional
Summary of the method: (§2)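 MICs by broth microdilution and Etest, interpreted per CLSI guidelines. Strains tested were host E. coli TOP10, and TOP10 carrying pBcSau13 (pBK-CMV vector, kanamycin-resistant) holding a Sau3AI fragment of B. cenocepacia 212 DNA that encodes PenB1.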

Escherichia coli [6] = assay: Antimicrobial activity against Escherichia coli TOP10; format: functional; summary of the method: as §2
Burkholderia cenocepacia [7] = assay: Antimicrobial activity against Burkholderia cenocepacia 07-34 expressing beta-lactamase PenB in presence of 4 ug/ml beta-lactamase inhibitor Tazobactam; format: functional
Summary of the method: (§3)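 Isolates were cultured for 18 h in Trypticase soy broth (30°C and 37°C), then tested by microdilution and Etest. […] MICs were interpreted using CLSI guidelines.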

Burkholderia cenocepacia [8] = assay: Antimicrobial activity against Burkholderia cenocepacia 09-54 expressing beta-lactamase PenB2 in presence of 4 ug/ml beta-lactamase inhibitor Tazobactam; format: functional; summary of the method: as §3
Burkholderia cenocepacia [9] = assay: Antimicrobial activity against Burkholderia cenocepacia 212 expressing beta-lactamase PenB3 in presence of 4 ug/ml beta-lactamase inhibitor Tazobactam; format: functional; summary of the method: as §3
Burkholderia cenocepacia [10] = assay: Antimicrobial activity against Burkholderia cenocepacia 5007902 expressing beta-lactamase PenB4 in presence of 4 ug/ml beta-lactamase inhibitor Tazobactam; format: functional; summary of the method: as §3
Escherichia coli [11] = assay: Antimicrobial activity against Escherichia coli TOP10 harboring beta-lactamase PenB1 in presence of 4 ug/ml beta-lactamase inhibitor Tazobactam; format: functional
Summary of the method: (§4)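 E. coli TOP10 host, either plain or carrying the pBK-CMV clone pBcSau13 with the B. cenocepacia 212 insert. MICs by broth microdilution and Etest, read against CLSI guidelines.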

Escherichia coli [12] = assay: Antimicrobial activity against Escherichia coli TOP10 in presence of 4 ug/ml beta-lactamase inhibitor Tazobactam; format: functional; summary of the method: as §4
[13] = substrate: CC(=O)OCC1=C(C(=O)O)N2C(=O)[C@@H](NC(=O)Cc3cccs3)[C@H]2SC1; details: Burkholderia cenocepacia; 07-34
[14] = substrate: CC(C)(O/N=C(\C(=O)N[C@@H]1C(=O)N2C(C(=O)[O-])=C(C[n+]3ccccc3)CS[C@H]12)c1csc(N)n1)C(=O)O; details: Burkholderia cenocepacia; 07-34
[15] = substrate: CC1(C)S[C@@H]2[C@H](NC(=O)Cc3ccccc3)C(=O)N2[C@H]1C(=O)O; details: Burkholderia cenocepacia; 07-34
[16] = substrate: CC1(C)S[C@@H]2[C@H](NC(=O)[C@H](C(=O)O)c3ccsc3)C(=O)N2[C@H]1C(=O)O; details: Burkholderia cenocepacia; 07-34
[17] = substrate: CC1(C)S[C@@H]2[C@H](NC(=O)[C@H](N)c3ccccc3)C(=O)N2[C@H]1C(=O)O; details: Burkholderia cenocepacia; 07-34
[18] = substrate: CCN1CCN(C(=O)N[C@@H](C(=O)N[C@@H]2C(=O)N3[C@@H]2SC(C)(C)[C@@H]3C(=O)O)c2ccccc2)C(=O)C1=O; details: Burkholderia cenocepacia; 07-34
[19] = substrate: CO/N=C(\C(=O)N[C@@H]1C(=O)N2C(C(=O)O)=C(COC(C)=O)CS[C@H]12)c1csc(N)n1; details: Burkholderia cenocepacia; 07-34
[20] = substrate: CO/N=C(\C(=O)N[C@@H]1C(=O)N2C(C(=O)O)=C(COC(N)=O)CS[C@H]12)c1ccco1; details: Burkholderia cenocepacia; 07-34
[21] = substrate: CO/N=C(\C(=O)N[C@@H]1C(=O)N2C(C(=O)[O-])=C(C[N+]3(C)CCCC3)CS[C@H]12)c1csc(N)n1; details: Burkholderia cenocepacia; 07-34
[22] = substrate: C[C@@H](O)[C@H]1C(=O)N2C(C(=O)O)=C(SCCNC=N)C[C@H]12; details: Burkholderia cenocepacia; 07-34
[23] = substrate: C[C@@H](O)[C@H]1C(=O)N2C(C(=O)O)=C(S[C@@H]3CN[C@H](C(=O)N(C)C)C3)[C@H](C)[C@H]12; details: Burkholderia cenocepacia; 07-34
[24] = substrate: C[C@H]1[C@H](NC(=O)/C(=N\OC(C)(C)C(=O)O)c2csc(N)n2)C(=O)N1S(=O)(=O)O; details: Burkholderia cenocepacia; 07-34
[25] = substrate: CC(=O)OCC1=C(C(=O)O)N2C(=O)[C@@H](NC(=O)Cc3cccs3)[C@H]2SC1; details: Burkholderia cenocepacia; 07-34; remark: listed apart in the source
[26] = substrate: CC(C)(O/N=C(\C(=O)N[C@@H]1C(=O)N2C(C(=O)[O-])=C(C[n+]3ccccc3)CS[C@H]12)c1csc(N)n1)C(=O)O; details: Burkholderia cenocepacia; 07-34; remark: listed apart in the source
[27] = substrate: CC1(C)S[C@@H]2[C@H](NC(=O)Cc3ccccc3)C(=O)N2[C@H]1C(=O)O; details: Burkholderia cenocepacia; 07-34; remark: listed apart in the source
[28] = substrate: CC1(C)S[C@@H]2[C@H](NC(=O)[C@H](C(=O)O)c3ccsc3)C(=O)N2[C@H]1C(=O)O; details: Burkholderia cenocepacia; 07-34; remark: listed apart in the source
[29] = substrate: CC1(C)S[C@@H]2[C@H](NC(=O)[C@H](N)c3ccccc3)C(=O)N2[C@H]1C(=O)O; details: Burkholderia cenocepacia; 07-34; remark: listed apart in the source
[30] = substrate: CCN1CCN(C(=O)N[C@@H](C(=O)N[C@@H]2C(=O)N3[C@@H]2SC(C)(C)[C@@H]3C(=O)O)c2ccccc2)C(=O)C1=O; details: Burkholderia cenocepacia; 07-34; remark: listed apart in the source
[31] = substrate: CO/N=C(\C(=O)N[C@@H]1C(=O)N2C(C(=O)O)=C(COC(C)=O)CS[C@H]12)c1csc(N)n1; details: Burkholderia cenocepacia; 07-34; remark: listed apart in the source
[32] = substrate: CO/N=C(\C(=O)N[C@@H]1C(=O)N2C(C(=O)O)=C(COC(N)=O)CS[C@H]12)c1ccco1; details: Burkholderia cenocepacia; 07-34; remark: listed apart in the source
[33] = substrate: CO/N=C(\C(=O)N[C@@H]1C(=O)N2C(C(=O)[O-])=C(C[N+]3(C)CCCC3)CS[C@H]12)c1csc(N)n1; details: Burkholderia cenocepacia; 07-34; remark: listed apart in the source
[34] = substrate: C[C@@H](O)[C@H]1C(=O)N2C(C(=O)O)=C(SCCNC=N)C[C@H]12; details: Burkholderia cenocepacia; 07-34; remark: listed apart in the source
[35] = substrate: C[C@@H](O)[C@H]1C(=O)N2C(C(=O)O)=C(S[C@@H]3CN[C@H](C(=O)N(C)C)C3)[C@H](C)[C@H]12; details: Burkholderia cenocepacia; 07-34; remark: listed apart in the source
[36] = substrate: C[C@H]1[C@H](NC(=O)/C(=N\OC(C)(C)C(=O)O)c2csc(N)n2)C(=O)N1S(=O)(=O)O; details: Burkholderia cenocepacia; 07-34; remark: listed apart in the source

CC(C)(O/N=C(\C(=O)N[C@@H]1C(=O)N2C(C(=O)[O-])=C(C[n+]3ccccc3)CS[C@H]12)c1csc(N)n1)C(=O)O [CEFTAZIDIME]
MIC (Burkholderia cenocepacia [1]): 4 µg/mL (≈ 7.32 µM) | MIC (Burkholderia cenocepacia [2]): 32 µg/mL (≈ 58.5 µM) | MIC (Burkholderia cenocepacia [3]): 16 µg/mL (≈ 29.3 µM) | MIC (Burkholderia cenocepacia [4]): 0.25 µg/mL (≈ 0.457 µM) | MIC (Escherichia coli [5]): 1 µg/mL (≈ 1.83 µM) | MIC (Escherichia coli [6]): 0.5 µg/mL (≈ 0.915 µM)

CO/N=C(\C(=O)N[C@@H]1C(=O)N2C(C(=O)O)=C(COC(N)=O)CS[C@H]12)c1ccco1 [CEFUROXIME]
MIC (Burkholderia cenocepacia [1]): 16 µg/mL (≈ 37.7 µM) | MIC (Burkholderia cenocepacia [2]): 512 µg/mL (≈ 1210 µM) | MIC (Burkholderia cenocepacia [3]): 512 µg/mL (≈ 1210 µM) | MIC (Burkholderia cenocepacia [4]): 32 µg/mL (≈ 75.4 µM) | MIC (Escherichia coli [5]): 16 µg/mL (≈ 37.7 µM) | MIC (Escherichia coli [6]): 8 µg/mL (≈ 18.9 µM)

C[C@@H](O)[C@H]1C(=O)N2C(C(=O)O)=C(SCCNC=N)C[C@H]12 [IMIPENEM ANHYDROUS]
MIC (Burkholderia cenocepacia [1]): 8 µg/mL (≈ 26.7 µM) | MIC (Burkholderia cenocepacia [2]): 16 µg/mL (≈ 53.4 µM) | MIC (Burkholderia cenocepacia [3]): 16 µg/mL (≈ 53.4 µM) | MIC (Burkholderia cenocepacia [4]): 8 µg/mL (≈ 26.7 µM) | MIC (Escherichia coli [5]): 0.5 µg/mL (≈ 1.67 µM)

CCN1CCN(C(=O)N[C@@H](C(=O)N[C@@H]2C(=O)N3[C@@H]2SC(C)(C)[C@@H]3C(=O)O)c2ccccc2)C(=O)C1=O [PIPERACILLIN]
MIC (Burkholderia cenocepacia [1]): 4 µg/mL (≈ 7.73 µM) | MIC (Burkholderia cenocepacia [7]): 4 µg/mL | MIC (Burkholderia cenocepacia [2]): 512 µg/mL (≈ 989 µM) | MIC (Burkholderia cenocepacia [8]): 256 µg/mL | MIC (Burkholderia cenocepacia [3]): 128 µg/mL (≈ 247 µM) | MIC (Burkholderia cenocepacia [9]): 128 µg/mL | MIC (Burkholderia cenocepacia [4]): 4 µg/mL (≈ 7.73 µM) | MIC (Burkholderia cenocepacia [10]): 4 µg/mL | MIC (Escherichia coli [5]): 8 µg/mL (≈ 15.5 µM) | MIC (Escherichia coli [11]): 4 µg/mL | MIC (Escherichia coli [6]): 2 µg/mL (≈ 3.86 µM) | MIC (Escherichia coli [12]): 2 µg/mL

CC1(C)S[C@@H]2[C@H](NC(=O)[C@H](C(=O)O)c3ccsc3)C(=O)N2[C@H]1C(=O)O [TICARCILLIN]
MIC (Burkholderia cenocepacia [1]): 512 µg/mL (≈ 1330 µM) | MIC (Burkholderia cenocepacia [2]): 512 µg/mL (≈ 1330 µM) | MIC (Burkholderia cenocepacia [3]): 512 µg/mL (≈ 1330 µM) | MIC (Burkholderia cenocepacia [4]): 512 µg/mL (≈ 1330 µM) | MIC (Escherichia coli [5]): 512 µg/mL (≈ 1330 µM) | MIC (Escherichia coli [6]): 4 µg/mL (≈ 10.4 µM)

B1: PenB class A beta-lactamase (Burkholderia cenocepacia), B8R6A5 (protein)
chain: MTYSSKRRTLLLAAATAPLVLTATACASRQAAAPDPATAAAAAAADAMAPAAAAATLADLERDAGGRLGVCAIDTASGRVIEHRAGERFPFCSTFKAMLSAAVLAQSVERPGLLQQRVKYTKADLVNYSPVSEKHVGAGMTVAALCEATIQYSDNSAANLLMKLIGGPSAVTAYARSIGDDAFRLDRWETELNTALPGDPRDTTTPAAMAASIRVLTLGDALPAAQRAQLVAWLRGNKVGDKRIRAGVPAGWTVGDKTGTGDYGTTNDAGVIWPTSRAPIVLAVYYTQTRADARAKDDVIASVARIVAQTFG
Km [13]: 100 µM | kcat [13]: 300 s⁻¹ | Km [14]: 3000 µM | kcat [14]: 1.5 s⁻¹ | Km [15]: 25 µM | kcat [15]: 130 s⁻¹ | Km [16]: 60 µM | kcat [16]: 15 s⁻¹ | Km [17]: 100 µM | kcat [17]: 70 s⁻¹ | Km [18]: 10 µM | kcat [18]: 5 s⁻¹ | Km [19]: 150 µM | kcat [19]: 20 s⁻¹ | Km [20]: 80 µM | kcat [20]: 170 s⁻¹ | Km [21]: 1000 µM | kcat [21]: 10 s⁻¹ | Km [22]: 60 µM | kcat [22]: 0.1 s⁻¹ | Km [23]: 2500 µM | kcat [23]: 1 s⁻¹ | Km [24]: 2500 µM | kcat [24]: 30 s⁻¹ | kcat/Km [25]: 3e+06 M⁻¹ s⁻¹ | kcat/Km [26]: 500000 M⁻¹ s⁻¹ | kcat/Km [27]: 5.2e+06 M⁻¹ s⁻¹ | kcat/Km [28]: 250000 M⁻¹ s⁻¹ | kcat/Km [29]: 700000 M⁻¹ s⁻¹ | kcat/Km [30]: 500000 M⁻¹ s⁻¹ | kcat/Km [31]: 130000 M⁻¹ s⁻¹ | kcat/Km [32]: 2.1e+06 M⁻¹ s⁻¹ | kcat/Km [33]: 1e+07 M⁻¹ s⁻¹ | kcat/Km [34]: 2e+06 M⁻¹ s⁻¹ | kcat/Km [35]: 500 M⁻¹ s⁻¹ | kcat/Km [36]: 1e+07 M⁻¹ s⁻¹
